Results reported in PMC12086819 (RSC Advances, 2025).
Entries after “also recorded” stand apart in the source; their conditions may differ. Like-named read-outs stand apart in the source and are kept apart here.

Assays:
NIH-3T3 cells = test: MTT cytotoxicity assay in non-cancerous NIH-3T3 cells; format: cell-based, mouse; conditions: for IC50: Mus musculus; for cytotoxic effect on non-cancerous NIH-3T3 cells (in words): NIH-3T3 mouse embryonic fibroblast, treatment up to 48 h
Outline: (§1)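 Cells (A549 or NIH-3T3) were seeded at 5 × 10^3 per well and grown 24 h at 37 °C, 5% CO2, then given increasing concentrations for 24 h and 48 h. DMSO/medium served as negative control and cisplatin as standard. MTT (5 mg mL−1 stock) was added for 4 h at 37 °C, formazan was dissolved in DMSO, and A595 was read. Triplicate means were used; IC50 came from dose–response inhibition curves.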

A549 cells [1] = test: AO/EB and Hoechst 33258 staining assay; format: cell-based, human; conditions: A549 cells treated at respective IC50 concentration, 24 h and 48 h
Outline: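 A549 cells were seeded at 5 × 10^4 per well and grown 24 h at 37 °C, 5% CO2, then exposed at the respective IC50 concentration for 24 h and 48 h, alongside untreated and cisplatin controls. Staining used either AO/EB solution (100 μg per mL each) or Hoechst 33258 solution (100 μg per mL). Cells were examined and counted by fluorescence microscopy within 20 min.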

A549 cells [2] = test: Intracellular ROS generation; format: cell-based, human; conditions: IC50 concentrations, DCFH-DA, 0-24 h
Outline: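 Cells were seeded at 3.0 × 10^4 cells per mL in 24-well plates for 24 h, then dosed at 24 h IC50 concentrations with added 100 μM H2O2 solution. After 10 μM DCFH-DA solution was added, plates were held 10 min in the dark. DCF fluorescence (ex 488/em 510 nm) was read at 0, 2, 4, 6, 8, 12 and 24 h and expressed as fold change versus untreated control. Triplicates, mean ± SD.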

A549 cells [3] = test: MTT cytotoxicity assay against the A549 lung cancer cell line; format: cell-based, human; conditions: for cytotoxic activity compared with cisplatin: MTT
Outline: as §1

[4] = NIH3T3, 24 h, read-out: IC50 at 24 h
[5] = NIH3T3, 48 h, read-out: IC50 at 48 h

| Compound | IC50 (NIH-3T3 cells; [4]) [µM] | IC50 (NIH-3T3 cells; [5]) [µM] | apoptosis induction (AO/EB and Hoechst staining) (A549 cells [1]) | DCF fluorescent intensity compared with the untreated control group (A549 cells [2]) | cytotoxic effect on non-cancerous NIH-3T3 cells (in words) (NIH-3T3 cells) | cytotoxic activity compared with cisplatin (A549 cells [3]) | fold higher activity at 48 h than at 24 h (A549 cells [3]; IC50 at 48 h vs 24 h) [fold] | reduction in cell viability (A549 cells [3]; at 24 and 48 h) |
| --- | --- | --- | --- | --- | --- | --- | --- | --- |
| Cc1cc(C)c(C2CN(C)C3(C(=O)Nc4ccccc43)C2C(=O)c2ccccc2)c(C)c1 (stereo not drawn) [4a, 3′-Benzoyl-4′-mesityl-1′-methylspiro[indoline-3,2′-pyrrolidin]-2-one] | > 100 | 25.4 ± 3.74 | apoptosis-inducing capabilities | Not much difference |  |  |  |  |
| Cc1ccc(C(=O)C2C(c3c(C)cc(C)cc3C)C3CCCN3C23C(=O)Nc2ccccc23)cc1 (stereo not drawn) [5e, 1′-Mesityl-2′-(4-methylbenzoyl)-1′,2′,5′,6′,7′,7a′-hexahydrospiro[indoline-3,3′-pyrrolizin]-2-one] | > 100 | > 100 | higher number of early and late apoptotic cells; also recorded: apoptosis-inducing capabilities | Not much difference | non-cytotoxic; also recorded: no cytotoxic effects |  |  |  |
| Cc1cccc(C(=O)C2C(c3c(C)cc(C)cc3C)C3CCCN3C23C(=O)Nc2ccccc23)c1 (stereo not drawn) [5g, 1′-Mesityl-2′-(3-methylbenzoyl)-1′,2′,5′,6′,7′,7a′-hexahydrospiro[indoline-3,3′-pyrrolizin]-2-one] | > 100 | > 100 |  |  |  | better activity than cisplatin |  |  |
| Cc1cc(C)c(C2C3CCCN3C3(C(=O)Nc4ccccc43)C2C(=O)c2ccc(Br)cc2)c(C)c1 (stereo not drawn) [5d, 2′-(4-Bromobenzoyl)-1′-mesityl-1′,2′,5′,6′,7′,7a′-hexahydrospiro[indoline-3,3′-pyrrolizin]-2-one] | > 100 | 42.9 ± 1.51 |  |  |  | better activity than cisplatin |  |  |
| Cc1cc(C)c(C2C3CCCN3C3(C(=O)Nc4ccccc43)C2C(=O)c2ccc(F)cc2)c(C)c1 (stereo not drawn) [5b, 2′-(4-Fluorobenzoyl)-1′-mesityl-1′,2′,5′,6′,7′,7a′-hexahydrospiro[indoline-3,3′-pyrrolizin]-2-one] | > 100 | 69.9 ± 1.3 |  |  |  | better activity than cisplatin |  |  |
| Cc1cc(C)c(C2C3CCCN3C3(C(=O)Nc4ccccc43)C2C(=O)c2cccc(Cl)c2)c(C)c1 (stereo not drawn) [5f, 2′-(3-Chlorobenzoyl)-1′-mesityl-1′,2′,5′,6′,7′,7a′-hexahydrospiro[indoline-3,3′-pyrrolizin]-2-one] | > 100 | > 100 | higher number of early and late apoptotic cells; also recorded: apoptosis-inducing capabilities; also recorded: induces apoptosis | Not much difference | non-cytotoxic; also recorded: no cytotoxic effects |  | ~13 |  |
| Cc1cc(C)c(C2CN(C)C3(C(=O)Nc4ccccc43)C2C(=O)c2ccc(Cl)cc2)c(C)c1 (stereo not drawn) [4c, 3′-(4-Chlorobenzoyl)-4′-mesityl-1′-methylspiro[indoline-3,2′-pyrrolidin]-2-one] | > 100 | > 100 |  |  |  | better activity than cisplatin |  |  |
| Cc1cccc(C(=O)C2C(c3c(C)cc(C)cc3C)CN(C)C23C(=O)Nc2ccccc23)c1 (stereo not drawn) [4g, 4′-Mesityl-1′-methyl-3′-(3-methylbenzoyl)spiro[indoline-3,2′-pyrrolidin]-2-one] | > 100 | 75.3 ± 0.94 |  | Not much difference |  |  |  |  |
| N.N.[Cl][Pt][Cl] [Cisplatin, cisplatin, reference compound] |  |  | distinct changes as an indication of apoptosis and cell death |  |  |  |  |  |
| Cc1cc(C)c(C2C3CCCN3C3(C(=O)Nc4ccccc43)C2C(=O)c2ccc(Cl)cc2)c(C)c1 (stereo not drawn) [5c, 2′-(4-Chlorobenzoyl)-1′-mesityl-1′,2′,5′,6′,7′,7a′-hexahydrospiro[indoline-3,3′-pyrrolizin]-2-one] | > 100 | 72.1 ± 0.95 |  | Not much difference |  | better activity than cisplatin |  |  |
| Cc1cc(C)c(C2CN(C)C3(C(=O)Nc4ccccc43)C2C(=O)c2ccc(Br)cc2)c(C)c1 (stereo not drawn) [4d, 3′-(4-Bromobenzoyl)-4′-mesityl-1′-methylspiro[indoline-3,2′-pyrrolidin]-2-one] | > 100 | > 100 |  |  |  | better activity than cisplatin |  |  |
| Cc1cc(C)c(C2CN(C)C3(C(=O)Nc4ccccc43)C2C(=O)c2cccc(Cl)c2)c(C)c1 (stereo not drawn) [4f, 3′-(3-Chlorobenzoyl)-4′-mesityl-1′-methylspiro[indoline-3,2′-pyrrolidin]-2-one] | > 100 | > 100 |  |  |  |  |  | No substantial reduction in cell viability |
| Cc1cc(C)c(C2C3CCCN3C3(C(=O)Nc4ccccc43)C2C(=O)c2ccccc2)c(C)c1 (stereo not drawn) [5a, 2′-Benzoyl-1′-mesityl-1′,2′,5′,6′,7′,7a′-hexahydrospiro[indoline-3,3′-pyrrolizin]-2-one] | > 100 | 72 ± 4.45 |  |  |  | better activity than cisplatin |  |  |
| Cc1cc(C)c(C2CN(C)C3(C(=O)Nc4ccccc43)C2C(=O)c2ccc(F)cc2)c(C)c1 (stereo not drawn) [4b, 3′-(4-Fluorobenzoyl)-4′-mesityl-1′-methylspiro[indoline-3,2′-pyrrolidin]-2-one] | > 100 | 32.8 ± 5.95 |  | Not much difference |  |  |  |  |
| Cc1ccc(C(=O)C2C(c3c(C)cc(C)cc3C)CN(C)C23C(=O)Nc2ccccc23)cc1 (stereo not drawn) [4e, 4′-Mesityl-1′-methyl-3′-(4-methylbenzoyl)spiro[indoline-3,2′-pyrrolidin]-2-one] | > 100 | > 100 |  | Not much difference |  | better activity than cisplatin |  |  |
